High-throughput results as filed in PubChem BioAssay.
Sampled rows, rich in hits. Any-hit rate of the full collection: about 4.7%.
NR3A LBD binder = binders of NR3A ligand-binding domain, primary screen, biophysical, differential scanning fluorimetry, uHTS | NR3A LBD differential scanning fluorimetry, Tm shift; 0% = protein alone, 100% = glycine-bound protein | Tm shift relative to glycine control, % at 25 µM | 2.5% of 340,000 active | AID 1259313, 2017;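 active means melting temperature shift of at least 10% of the positive control shift, at one fixed dose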
MT1-MMP act inh = blockers of MT1-MMP proenzyme processing, primary screen, HT1080 RFP-PRO-GFP cells, GFP/RFP fluorescence; AID 651647, 2012; GFP/RFP ratio fluorescence, overnight; percent of plate control window, DMSO zero; GFP/RFP ratio change, % at 20 µM; 0.061% of 360,000 active;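 active means GFP/RFP ratio change of at least 30% with cell ATP level not reduced by more than half and red fluorescence within 50% of control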
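Assay system: HT1080 RFP-PRO-GFP cells | Dosing: 20 µM single dose, 1% DMSO | Incubation: Cells overnight before dosing, compound overnight, 37 °C, 5% CO2 | Evaluation: GFP/RFP fluorescence ratio | Control set: DMSO-only wells and HT1080 RFP-L50D-GFP cell wells as references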
SKN-1 inh = suppressors of acrylamide-induced Pgst-4::GFP reporter in worms, primary screen, SKN-1 inhibitor project, whole organism, uHTS, GFP/RFP fluorescence ratio, strain VP596 | C. elegans VP596 Pgst-4::GFP/RFP ratio, 24 h | inhibition, % at 21.8 µM | 0.49% of 360,000 active | AID 624304, 2012;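 active means interference check ratio from 0.5 to 1.5 plus GFP to RFP signal ratio inhibition reaching or exceeding a fixed threshold, cut at about 30% in these data, passing the limit was not always enough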
ADAM10 inh = human ADAM10 inhibitors, primary screen, biochemical, QFRET, HTS; Disintegrin and metalloproteinase domain-containing protein 10 (Homo sapiens), O14672; recombinant ADAM10, EDANS/DABCYL FRET peptide cleavage, 3 h; inhibition, % at 7 µM; 0.62% of 370,000 active; AID 720582, 2013;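 active means inhibition above a per-campaign cutoff equal to the mean of compounds falling between control-based bounds plus 3 SD, cut at about 20% in these data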;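 further: 0% = DMSO wells while the 100% control is not disclosed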
ADAM17 inh = ADAM17 inhibitors, primary screen, biochemical, QFRET | Disintegrin and metalloproteinase domain-containing protein 17 (Homo sapiens), P78536 | recombinant ADAM17, EDANS/DABCYL FRET peptide cleavage | inhibition, % at 6.95 µM | 0.83% of 370,000 active;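 active means inhibition above the mean of compounds lying between control limits plus 3 SD, set per campaign, cut at about 8.5% in these data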;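 further: 0% = DMSO-only wells as the low control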
Target sequence (P78536 215-824 limits assumed): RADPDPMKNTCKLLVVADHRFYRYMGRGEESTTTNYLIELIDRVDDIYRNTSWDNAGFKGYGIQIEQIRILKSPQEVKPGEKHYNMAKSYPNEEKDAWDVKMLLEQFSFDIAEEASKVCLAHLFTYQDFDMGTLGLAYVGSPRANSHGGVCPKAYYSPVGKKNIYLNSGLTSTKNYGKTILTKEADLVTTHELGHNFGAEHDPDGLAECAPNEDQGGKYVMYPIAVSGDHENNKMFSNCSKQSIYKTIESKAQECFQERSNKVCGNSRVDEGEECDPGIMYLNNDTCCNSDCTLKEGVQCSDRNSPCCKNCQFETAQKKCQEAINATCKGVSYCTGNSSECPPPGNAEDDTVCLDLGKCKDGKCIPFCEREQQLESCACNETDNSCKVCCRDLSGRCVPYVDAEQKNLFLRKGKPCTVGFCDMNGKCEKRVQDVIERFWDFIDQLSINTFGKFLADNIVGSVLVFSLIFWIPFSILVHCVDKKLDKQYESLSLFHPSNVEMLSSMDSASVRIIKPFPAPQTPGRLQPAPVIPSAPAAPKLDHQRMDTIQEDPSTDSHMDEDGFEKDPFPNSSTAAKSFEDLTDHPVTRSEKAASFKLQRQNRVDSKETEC
MPTP inh = mitochondrial permeability transition pore inhibitors, primary screen, biochemical, isolated mouse mitochondria, absorbance | Ca2+ swelling absorbance, 30 min | inhibition, % at 10 µM | AID 602449, 2012 | 1.4% of 360,000 active;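 active means inhibition of 50% or more, scaled per plate between neutral and stimulator controls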;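 further: 0% = DMSO wells given calcium and 100% = 1 mM EGTA wells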
An asterisk follows results filed as active.

What do the screens show for `O=C(Nc1ccc2c(c1)CCC2)c1cc(S(=O)(=O)N2CCN(c3ccccc3)CC2)ccc1Cl`?
NR3A LBD binder: -0.6; MT1-MMP act inh: -2.3; SKN-1 inh: 5.7; ADAM10 inh: 21.6*; ADAM17 inh: 6.6; MPTP inh: 2.3

How did CCCn1nc2cc(C(=O)NCc3ccc(OC(F)(F)F)cc3)ccc2c1OCC do in these assays?
NR3A LBD binder: -29.8; MT1-MMP act inh: 6.9; SKN-1 inh: 62.0*; ADAM10 inh: inactive; ADAM17 inh: -200.3; MPTP inh: -1.8

How did CNC(=S)N(Cc1ccc(OC)cc1)C1CC(=O)N(c2ccc(Cl)cc2)C1=O (stereo not drawn) do in these assays?
NR3A LBD binder: 32.3*; MT1-MMP act inh: 0.4; SKN-1 inh: 3.0; ADAM10 inh: 5.6; ADAM17 inh: 0.9; MPTP inh: 1.2

Results for CCOC(=O)c1ccc2nc(NC(C)=O)sc2c1 ?
NR3A LBD binder: -1.5; MT1-MMP act inh: -1.4; SKN-1 inh: 11.3; ADAM10 inh: -2.5; ADAM17 inh: -3.7; MPTP inh: 0.3

Results for CC(C)CN(CCNC(=O)c1cn(C)c2ccc(S(=O)(=O)N3CCCC3)cc2c1=O)CC(C)C ?
NR3A LBD binder: 25.6*; MT1-MMP act inh: -3.1; SKN-1 inh: 7.6; ADAM10 inh: 4.8; ADAM17 inh: 5.8; MPTP inh: 0.8

What do the screens show for `Fc1ccc(-c2nnc(-c3ccc(F)cc3)o2)cc1`?
NR3A LBD binder: 0.6; MT1-MMP act inh: -1.2; SKN-1 inh: 38.7*; ADAM10 inh: 1.1; ADAM17 inh: -3.9; MPTP inh: 1.7

What do the screens show for `CC(NC(=O)COC(=O)c1ccc2c(c1)S(=O)(=O)N=C1CCCCCN12)C12CC3CC(CC(C3)C1)C2` (stereo not drawn)?
NR3A LBD binder: 18.3*; MT1-MMP act inh: 3.5; SKN-1 inh: -0.7; ADAM10 inh: -2.9; ADAM17 inh: -1.3; MPTP inh: 2.3

Results for Cc1ccc(COc2ccc(/C=N/NC(=O)c3nnn(-c4nonc4N)c3COc3ccc(F)cc3)cc2)cc1 ?
NR3A LBD binder: 21.1*; MT1-MMP act inh: 1.3; SKN-1 inh: -7.3; ADAM10 inh: 1.4; ADAM17 inh: -3.0; MPTP inh: 2.3

What do the screens show for `COc1ccccc1Oc1ccc2c(c1)C(=O)N(CC1CCCO1)C2=O` (stereo not drawn)?
NR3A LBD binder: 12.5*; MT1-MMP act inh: -6.0; SKN-1 inh: 1.4; ADAM10 inh: -8.6; ADAM17 inh: -3.3; MPTP inh: 2.8

How did CCOc1ccccc1C(=O)Nc1ccccc1C(N)=O do in these assays?
NR3A LBD binder: -1.6; MT1-MMP act inh: 3.5; SKN-1 inh: -1.5; ADAM10 inh: -6.1; ADAM17 inh: -2.5; MPTP inh: -3.1

How did CN(C)C(=O)c1cccc(-c2cnc3c(NC=O)cc(-c4ccc(N(C)C)cc4)cn23)c1 do in these assays?
MT1-MMP act inh: -57.0; SKN-1 inh: 36.0*; ADAM10 inh: -6.7; ADAM17 inh: -0.2; MPTP inh: 0.7

Results for Cc1nnc2nc(-c3ccccc3)nc(-c3ccccc3)n12 ?
NR3A LBD binder: 11.8*; MT1-MMP act inh: -2.5; SKN-1 inh: 8.6; ADAM10 inh: -14.9; ADAM17 inh: -0.4; MPTP inh: -0.8

How did COc1ccccc1NC(=O)c1ccc(NC2=NC3CS(=O)(=O)CC3S2)cc1 (stereo not drawn) do in these assays?
NR3A LBD binder: -0.3; MT1-MMP act inh: -1.1; SKN-1 inh: -15.0; ADAM10 inh: -3.0; ADAM17 inh: -0.8; MPTP inh: -1.5

What do the screens show for `CCCn1c(N)c(C(c2ccc(OC)cc2)N2CCN(c3ccccc3)CC2)c(=O)[nH]c1=O` (stereo not drawn)?
NR3A LBD binder: 2.2; MT1-MMP act inh: -0.6; SKN-1 inh: 37.6*; ADAM10 inh: -1.1; ADAM17 inh: -3.7; MPTP inh: -1.7

How did CCOC(=O)c1c(NC(=O)c2ccoc2C)sc(C)c1C do in these assays?
NR3A LBD binder: 3.1; MT1-MMP act inh: -1.4; SKN-1 inh: 2.1; ADAM10 inh: -5.4; ADAM17 inh: -3.9; MPTP inh: 0.8

Results for COc1ccccc1CC1(C)C(=O)Nc2ccc(S(=O)(=O)NC3CCCCC3)cc21 (stereo not drawn) ?
MT1-MMP act inh: -0.5; SKN-1 inh: 9.2; ADAM10 inh: 6.4; ADAM17 inh: 1.0; MPTP inh: 0.6

What do the screens show for `N#Cc1ccc(OCC(O)CN2CCN(c3ncc(C(F)(F)F)cc3Cl)CC2)cc1` (stereo not drawn)?
NR3A LBD binder: -2.6; MT1-MMP act inh: -2.4; SKN-1 inh: -16.5; ADAM10 inh: 12.4; ADAM17 inh: 4.0; MPTP inh: 1.9

How did CCOc1ccccc1NC(=O)c1nnn(CC(=O)Nc2cc(C)cc(C)c2)c1N do in these assays?
NR3A LBD binder: 12.8*; MT1-MMP act inh: 0.9; SKN-1 inh: 13.7; ADAM10 inh: 1.4; ADAM17 inh: -5.4; MPTP inh: 10.5

How did CCOc1ccc(/C=N/NC(=O)c2nnn(-c3nonc3N)c2-c2cccs2)cc1 do in these assays?
NR3A LBD binder: 12.7*; MT1-MMP act inh: 3.2; SKN-1 inh: 15.5; ADAM10 inh: -1.7; ADAM17 inh: -4.0; MPTP inh: -2.1

Results for CCNS(=O)(=O)c1ccc(NC(=O)Nc2ccccc2OC)cc1 ?
NR3A LBD binder: 14.4*; MT1-MMP act inh: 4.5; SKN-1 inh: 11.8; ADAM10 inh: 0.8; ADAM17 inh: -1.6; MPTP inh: -1.0

Results for CCN1CCN(C(=O)/C=C/c2ccc(C(C)C)cc2)CC1 ?
NR3A LBD binder: -2.7; MT1-MMP act inh: 5.3; SKN-1 inh: -1.2; ADAM10 inh: 0.1; ADAM17 inh: -0.4; MPTP inh: -0.3

Results for CCc1cc2c(nc1CC)CCCN2S(=O)(=O)c1ccc(F)cc1 ?
ADAM10 inh: -3.5; ADAM17 inh: -0.5

Results for COc1ccccc1C(=O)CSc1nnc(-c2ccco2)o1 ?
NR3A LBD binder: -1.9; MT1-MMP act inh: 2.4; SKN-1 inh: 2.5; ADAM10 inh: 2.4; ADAM17 inh: 2.2; MPTP inh: 0.3

What do the screens show for `CCCCn1c(=N)n(CC(=O)c2ccco2)c2ccccc21`?
NR3A LBD binder: 2.2; MT1-MMP act inh: -2.3; SKN-1 inh: 8.8; ADAM10 inh: 1.6; ADAM17 inh: -2.3; MPTP inh: 0.4

How did COC(=O)c1c(NC(=O)CN2CCN(c3ccccc3Cl)CC2)sc(C)c1C do in these assays?
NR3A LBD binder: -0.1; MT1-MMP act inh: -1.8; SKN-1 inh: 0.4; ADAM10 inh: -14.8; ADAM17 inh: -1.5; MPTP inh: 16.3

Results for COc1ccc(CCNc2nc(C)cc(=O)[nH]2)cc1OC ?
NR3A LBD binder: 1.3; MT1-MMP act inh: 2.5; SKN-1 inh: 0.0; ADAM10 inh: -3.0; ADAM17 inh: 3.5; MPTP inh: -2.6
